# Calls of active or inactive are those of the source.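 How the source made its calls, unless noted: active means potentiation averaged over duplicate wells exceeding buffer-only control mean by more than 3 SD; inactive means the rest.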
# Key:
# [1] = thallium flux activation in parental CHO cells, counter-screen for KCNQ1 potentiator project (AID 493006;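 active means duplicate-averaged activation above buffer control mean plus 5 SD of those controls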;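 on activation: fluorescence ratio of max minus min over baseline after K+ and Tl+ depolarization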); settings: parental CHO-K1 cells, FluxOR thallium flux, at 10 µM; active compounds read high
# Summary of the method: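 Material: untransfected host CHO-K1 cells with FluxOR thallium dye. Timing: overnight 37 °C plating, 90 min RT dye, 20 min compound. Detection: kinetic FluxOR fluorescence, 10 s baseline, 110 s after stimulus. Read-out basis: max-minus-min fluorescence over baseline, percent of buffer-to-R-L3 span. Replicates: duplicate wells per compound, percent values averaged.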
# [2] = target: Potassium voltage-gated channel subfamily KQT member 1 (Homo sapiens) (UniProt P51787); experiment: KCNQ1 potassium channel potentiators, confirmation, FluxOR thallium flux, CHO cells, duplicates (AID 493007); settings: KCNQ1 cell line, FluxOR thallium flux fluorescence, at 10 µM; active compounds read high, % of reference activator effect, buffer zero;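 on outcome: cells depolarized by a potassium plus thallium sulfate stimulus after compound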
# Summary of the method: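 Test system – KCNQ1-expressing CHO cell line · Incubation – FluxOR dye loading 90 min, compound exposure 20 min, room temperature · Detection – FluxOR Tl+ flux fluorescence, 10 s baseline plus 110 s recording · Controls – buffer-only wells as 0% and R-L3 activator as 100%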
# [3] = target: Potassium voltage-gated channel subfamily KQT member 2 (Rattus norvegicus) (UniProt O88943); experiment: rat KCNQ2 channel potentiation, selectivity assay for KCNQ1 potentiator project, KCNQ2-CHO-K1 cells (AID 493009;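 active means mean duplicate potentiation above the buffer control mean plus 5 SD of buffer wells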;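 further: assay conditions were tuned for KCNQ1 rather than KCNQ2 modulators; signal is max minus min fluorescence divided by baseline after thallium stimulus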); settings: FluxOR thallium flux fluorescence, at 10 µM; active compounds read high, scaled: buffer 0, activator control 100
# [4] = target: Potassium voltage-gated channel subfamily KQT member 1 (Homo sapiens) (UniProt P51787); experiment: KCNQ1 channel current potentiators, confirmation, orthogonal assay for KCNQ1 potentiator project, IonWorks patch clamp, KCNQ1-CHO cells (AID 493184;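 active means current rise at least 3 SD above the untreated control mean in each of two repeat wells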); settings: automated patch clamp current, at 10 µM; active compounds read high
# Summary of the method: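 Read-out: Percent current increase versus pre-compound level | Assay system: CHO cells carrying KCNQ1 | Measured by: Automated perforated-patch electrophysiology | Medium: External bath solution at pH 7.4 | Dosing: One dose, 10 µM final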
# Sequence of Potassium voltage-gated channel subfamily KQT member 1 (Homo sapiens) (P51787 whole entry, looked up): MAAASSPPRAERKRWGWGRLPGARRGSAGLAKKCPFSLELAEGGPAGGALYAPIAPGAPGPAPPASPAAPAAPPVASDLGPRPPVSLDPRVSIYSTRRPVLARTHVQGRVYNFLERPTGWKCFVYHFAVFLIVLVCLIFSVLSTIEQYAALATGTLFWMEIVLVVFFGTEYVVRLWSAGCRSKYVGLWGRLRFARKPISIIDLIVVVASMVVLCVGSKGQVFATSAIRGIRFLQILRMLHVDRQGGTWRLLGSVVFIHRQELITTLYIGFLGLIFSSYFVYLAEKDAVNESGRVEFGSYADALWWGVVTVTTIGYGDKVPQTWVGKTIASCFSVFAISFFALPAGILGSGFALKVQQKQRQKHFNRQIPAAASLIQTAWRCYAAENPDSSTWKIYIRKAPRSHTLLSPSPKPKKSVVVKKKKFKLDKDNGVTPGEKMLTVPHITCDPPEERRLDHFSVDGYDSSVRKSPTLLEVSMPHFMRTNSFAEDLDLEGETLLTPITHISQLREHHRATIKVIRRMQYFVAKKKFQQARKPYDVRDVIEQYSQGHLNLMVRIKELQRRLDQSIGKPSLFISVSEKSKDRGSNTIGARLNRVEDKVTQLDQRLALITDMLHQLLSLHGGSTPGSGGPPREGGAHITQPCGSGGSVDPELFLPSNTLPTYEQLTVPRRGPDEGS
# Sequence of Potassium voltage-gated channel subfamily KQT member 2 (Rattus norvegicus) (O88943 whole entry, looked up): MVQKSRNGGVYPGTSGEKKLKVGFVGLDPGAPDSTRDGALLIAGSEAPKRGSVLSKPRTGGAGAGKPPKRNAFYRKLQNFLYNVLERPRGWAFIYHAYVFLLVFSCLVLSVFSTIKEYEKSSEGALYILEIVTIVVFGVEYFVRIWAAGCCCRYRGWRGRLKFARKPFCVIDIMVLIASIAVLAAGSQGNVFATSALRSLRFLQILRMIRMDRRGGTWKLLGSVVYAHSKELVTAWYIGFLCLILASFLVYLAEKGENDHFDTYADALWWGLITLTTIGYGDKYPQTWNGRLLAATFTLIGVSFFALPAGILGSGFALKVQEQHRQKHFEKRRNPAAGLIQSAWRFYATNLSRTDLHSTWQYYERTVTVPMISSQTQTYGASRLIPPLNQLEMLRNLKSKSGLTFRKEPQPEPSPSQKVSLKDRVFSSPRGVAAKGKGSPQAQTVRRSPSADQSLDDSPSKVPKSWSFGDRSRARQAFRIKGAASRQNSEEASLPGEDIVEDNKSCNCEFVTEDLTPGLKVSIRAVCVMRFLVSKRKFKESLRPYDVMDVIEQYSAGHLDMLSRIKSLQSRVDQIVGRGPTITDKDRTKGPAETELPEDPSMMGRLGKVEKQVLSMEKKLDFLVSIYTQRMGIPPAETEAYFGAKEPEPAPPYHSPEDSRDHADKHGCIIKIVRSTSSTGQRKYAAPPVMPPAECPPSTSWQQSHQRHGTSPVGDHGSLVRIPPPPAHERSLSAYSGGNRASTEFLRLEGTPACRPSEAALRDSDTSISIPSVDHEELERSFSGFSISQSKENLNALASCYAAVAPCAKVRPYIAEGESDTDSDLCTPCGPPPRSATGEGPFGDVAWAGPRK
SMILES,activation [1],potentiation [2],potentiation [3],outcome [4],outcome [1],outcome [2],outcome [3]
Cc1ccc(-c2c(=O)n(O)c3ccccc3[n+]2[O-])cc1,202% (active),25% (active),184% (active),inactive,–,–,–
O=C(Nc1nc(=O)c2ccccc2s1)c1ccc(Cl)cc1,246% (active),85.5% (active),242% (active),inactive,–,–,–
CC1Cc2ccccc2N1C(=S)NC(=O)C1(C)CC1(Cl)Cl (stereo not given),236% (active),72.5% (active),267% (active),inactive,–,–,–
CC(C)(C)CC(C)(C)NC(=S)NC1CCN(Cc2ccccc2)CC1,–,–,–,inactive,inactive,inactive,inactive
O=C(NC(=S)Nc1nc2ccc(F)cc2s1)c1ccco1,282% (active),132% (active),331% (active),inactive,–,–,–
O=C(Nc1ccccc1Cl)N1CCN(c2ccccn2)CC1,–,–,–,inactive,inactive,inactive,inactive
O=C(NCc1ccccc1)c1onc(CSc2ccc(F)cc2)c1C(=O)NCCCN1CCOCC1,–,–,–,inactive,inactive,inactive,inactive
O=C(CNC(=O)c1sc2ccccc2c1Cl)OCc1ccccc1,–,–,–,inactive,inactive,inactive,inactive
C/C(N)=C(/C#N)C(=O)COc1ncnc2ccc(Br)cc12,–,–,–,inactive,inactive,inactive,inactive
CNC(=S)Nc1sc2c(c1C(=O)OC)CCC2,252% (active),89.5% (active),287% (active),inactive,–,–,–
CC(C)(C)NC(=O)C(=O)NNC(=O)c1ccc(C(C)(C)C)cc1,341% (active),112% (active),352% (active),inactive,–,–,–
O=c1c2ccccc2[nH]c(=S)n1CCC1=CCCCC1,212% (active),46% (active),196% (active),inactive,–,–,–
COc1ccc(NC(=O)CN(C)C(=O)c2ccc(N3CCOCC3)c([N+](=O)[O-])c2)cc1,151% (active),22% (active),186% (active),inactive,–,–,–
CC(/C=C1\SC(=S)N(NS(=O)(=O)c2ccccc2)C1=O)=C\c1ccccc1,304% (active),157% (active),318% (active),inactive,–,–,–
Cc1nn(C)c(C(=O)NC(=S)Nc2ccccc2Br)c1Cl,232% (active),96% (active),254% (active),inactive,–,–,–
O=C(Nc1cccc(S(=O)(=O)NC2=NCCC2)c1)c1c(F)cccc1Cl,–,–,–,inactive,inactive,inactive,inactive
CCOC(=O)c1cnc2c(C)c(Cl)ccc2c1N1CCN(CC)CC1,–,–,–,inactive,inactive,inactive,inactive
COc1ccccc1-c1nc(C#N)c(N2CC(C)CC(C)C2)o1 (stereo not given),–,–,–,inactive,inactive,inactive,inactive
CC1=C(C)/C(=N\OS(=O)(=O)c2ccccc2)C=CC1=O,–,–,–,inactive,inactive,inactive,inactive
Cc1cc(C)cc(C(=O)OCC(=O)NCC(F)(F)F)c1,–,–,–,inactive,inactive,inactive,inactive
Cc1ccccc1C(=O)NCc1ccncc1,–,–,–,inactive,inactive,inactive,inactive
CCCCn1c(=O)nc2n(-c3ccccc3C)c3ccccc3cc-2c1=O,–,–,–,inactive,inactive,inactive,inactive
S=c1nc[nH]c2c1sc1nc(-c3ccccc3)c3c(c12)CCCC3,456% (active),328% (active),499% (active),inactive,–,–,–
Cc1cc([N+](=O)[O-])ccc1-c1ccc(C2Nc3ccccc3C(=O)N2O)o1 (stereo not given),174% (active),18.5% (active),158% (active),inactive,–,–,–
Cc1ccc(C2=NOC(=O)/C2=C\C=C\c2ccccc2)cc1,–,–,–,inactive,inactive,inactive,inactive
COc1ccc2nc(N=Nc3ccc(O)c4ccccc34)sc2c1,210% (active),83.5% (active),188% (active),inactive,–,–,–
N#CC(c1ccc(Cl)cc1)c1ccc2c(C(F)(F)F)cc(C(F)(F)F)nc2n1 (stereo not given),296% (active),145% (active),407% (active),inactive,–,–,–
S=c1[nH]c2cc(-c3ccccc3)ccc2o1,306% (active),89.5% (active),318% (active),inactive,–,–,–
COc1ccc(-n2c(NCCN(C)C)nc3sc4c(c3c2=O)CCCCC4)cc1,–,–,–,inactive,inactive,inactive,inactive
COC(=O)c1c(N)sc2c1CCN(c1ncc(C(F)(F)F)cc1Cl)C2,–,–,142% (active),inactive,inactive,inactive,–

# Source: PubChem BioAssay
